Calls of active or inactive are those of the source. The rule behind the calls is not given here.
Assays:
TK-10 = assay: Growth inhibition of human TK10 cells by NCI standard protocol based method; assay type: functional
Outline: (§1)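 NCI 60-cell-line screen, standard NCI protocol. Single high dose of 10⁻⁵ M first, then a 5-dose assay across the full panel. Reported as GI₅₀, TGI and LC₅₀, the molar concentrations giving 50% net growth inhibition, total growth inhibition and 50% net cell death. Where an effect was not reached, the highest tested concentration was used.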

U-251 = assay: Growth inhibition of human U251 cells by NCI standard protocol based method; assay type: functional; outline: as §1
HCT-15 = assay: Growth inhibition of human HCT15 cells by NCI standard protocol based method; assay type: functional
Outline: (§2)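 NCI full 60-cell-line panel, 5-dose assay to the NCI standard protocol. GI₅₀ is the molar concentration inhibiting 50% net cell growth. Mean graph midpoint is averaged over all lines; where the effect is not reached, the highest tested concentration is used.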

HL-60(TB) = assay: Growth inhibition of human HL-60(TB) cells by NCI standard protocol based method; assay type: functional
Outline: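 Tested in the NCI 60-cell-line screen under its standard protocol. A single-dose prescreen was run at 10⁻⁵ M, then a five-dose assay. GI50 is the molar concentration that inhibits net cell growth by 50%.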

[1] = Growth inhibition of human SF539 cells by NCI standard protocol based method; assay type: functional; settings: SF-539; outline: as §2
MDA-MB-435 = assay: Growth inhibition of human MDA-MB-435 cells by NCI standard protocol based method; assay type: functional; outline: as §2
K562 [2] = assay: Growth inhibition of human K562 cells by NCI standard protocol based method; assay type: functional; outline: as §2
NCI-H322M = assay: Growth inhibition of human NCI-H322M cells by NCI standard protocol based method; assay type: functional; outline: as §2
[3] = Growth inhibition of human HCC2998 cells by NCI standard protocol based method; assay type: functional; settings: HCC 2998; outline: as §2
M14 = assay: Growth inhibition of human M14 cells by NCI standard protocol based method; assay type: functional; outline: as §2
SK-MEL-28 = assay: Growth inhibition of human SK-MEL-28 cells by NCI standard protocol based method; assay type: functional; outline: as §2
K562 [4] = assay: Selectivity index, ratio of IC50 for human HuDe cells to IC50 human K562 cells
Outline: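 Index taken as the ratio of HuDe to K562 IC₅₀. For K562: about 2 × 10⁵ cells/mL, compounds added at graded concentrations, viable count by trypan blue exclusion with a hemocytometer after 24 h. For HuDe primary epidermal cells: 2 × 10⁴ cells/mL, drugs or 0.1% DMSO added 24 h after seeding, MTT read at 570 nm (690 nm blank) after 72 h.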

ACHN = assay: Growth inhibition of human ACHN cells by NCI standard protocol based method; assay type: functional; outline: as §2
NCI-H226 = assay: Growth inhibition of human NCI-H226 cells by NCI standard protocol based method; assay type: functional; outline: as §2
UACC-257 = assay: Growth inhibition of human UACC257 cells by NCI standard protocol based method; assay type: functional; outline: as §1
[5] = Growth inhibition of human HOP92 cells by NCI standard protocol based method; assay type: functional; settings: HOP-92; outline: as §2
SK-OV-3 = assay: Growth inhibition of human SKOV3 cells by NCI standard protocol based method; assay type: functional; outline: as §1
SN12C = assay: Growth inhibition of human SN12C cells by NCI standard protocol based method; assay type: functional; outline: as §1
OVCAR-5 = assay: Growth inhibition of human OVCAR5 cells by NCI standard protocol based method; assay type: functional; outline: as §2
K562 [6] = assay: Growth inhibition of human K562 cells at 10 uM incubated for 24 hrs by trypan blue dye exclusion assay; assay type: functional; settings: K562, 24 h, read-out: GI
Outline: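 K562 cells in medium with 5% FBS at 37 °C, 5% CO₂. About 2 × 10⁵ cells/mL cultured 24 h, then compound added at 10 μM. After 24 h exposure, cells counted by hemocytometer and viability scored by trypan blue exclusion, reported as percent growth inhibition.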

NCI/ADR-RES = assay: Growth inhibition of human NCI/ADR-RES cells by NCI standard protocol based method; assay type: functional; outline: as §2
HCT-116 = assay: Growth inhibition of human HCT116 cells by NCI standard protocol based method; assay type: functional; outline: as §2
CAKI-1 = assay: Growth inhibition of human CAKI-1 cells by NCI standard protocol based method; assay type: functional; outline: as §2
T47D = assay: Growth inhibition of human T47D cells by NCI standard protocol based method; assay type: functional; outline: as §1
Tubulin (Homo sapiens) = Tubulin (Homo sapiens) (UniProt P68371+Q9H4B7+P0DPH7+P68366+Q13509+Q71U36+P04350+Q3ZCM7+P07437+P68363+Q9BQE3+Q6PEY2+Q13885+Q9BVA1+Q9BUF5); assay: Inhibition of colchicine binding to tubulin (unknown origin); assay type: protein-complex assay
DU-145 = assay: Growth inhibition of human DU145 cells by NCI standard protocol based method; assay type: functional; outline: as §2
SK-MEL-5 = assay: Growth inhibition of human SK-MEL-5 cells by NCI standard protocol based method; assay type: functional; outline: as §2
[7] = Growth inhibition of human NCI60 cells assessed as cell growth level at 10 uM by NCI standard protocol based method; assay type: functional; set-up: scale not given: the % may be the effect or the level left
Outline: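 NCI 60-cell-line screen (leukemia, lung, colon, melanoma, renal, ovarian, brain, breast, prostate) run to the NCI standard protocol. Single high dose of 10⁻⁵ M, read as growth percent. Mean graph midpoint is the arithmetic mean over all lines tested.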

[8] = Growth inhibition of human NCI60 cells by NCI standard protocol based method; assay type: functional; settings: for TGI: read-out: pTGI (converted); outline: as §2
KM12 = assay: Growth inhibition of human KM12 cells by NCI standard protocol based method; assay type: functional; outline: as §2
IGROV-1 = assay: Growth inhibition of human IGROV1 cells by NCI standard protocol based method; assay type: functional; outline: as §2
OVCAR-3 = assay: Growth inhibition of human OVCAR3 cells by NCI standard protocol based method; assay type: functional; outline: as §2
HOP-62 = assay: Growth inhibition of human HOP62 cells by NCI standard protocol based method; assay type: functional; outline: as §2
[9] = Growth inhibition of human RXF393 cells by NCI standard protocol based method; assay type: functional; settings: RXF 393; outline: as §2
K562 [10] = assay: Growth inhibition of human K562 cells incubated for 24 hrs by trypan blue dye exclusion assay; assay type: functional, cell-based; settings: K562, 24 h
Outline: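 K562 cells, about 2 × 10⁵ cells/mL, precultured 24 h, then exposed 24 h to a range of compound concentrations. Viable cells counted by hemocytometer with trypan blue exclusion to derive IC₅₀.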

UO-31 = assay: Growth inhibition of human UO31 cells by NCI standard protocol based method; assay type: functional; outline: as §1
[11] = Growth inhibition of human MOLT4 cells by NCI standard protocol based method; assay type: functional; settings: MOLT-4; outline: as §2
[12] = Growth inhibition of human RPMI8226 cells by NCI standard protocol based method; assay type: functional; settings: RPMI-8226; outline: as §2
[13] = Cytotoxicity against human HuDe cells incubated for 72 hrs by MTT assay; assay type: cell-based
Outline: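 HuDe primary culture from human epidermis, seeded at 2 × 10⁴ cells/mL. Test drugs at different concentrations, or 0.1% DMSO, added 24 h after seeding, with 72 h exposure. MTT (5 mg/mL in PBS) then applied for 3 h at 37 °C. Formazan solubilized with isopropanol/triton X-100/HCl and read at 570 nm with 690 nm blank.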

Structure (SMILES): COc1cc(NC(=O)COc2ccccc2)c(C(N)=O)cc1OC
- GI50 (TK-10): 14.4 µM
- GI50 (U-251): 777 nM
- GI50 (HCT-15): 804 nM
- GI50 (HL-60(TB)): 293 nM
- GI50 [1]: 563 nM
- GI50 (MDA-MB-435): 614 nM
- GI50 (K562 [2]): 310 nM
- GI50 (NCI-H322M): 5.77 µM
- GI50 [3]: 3330 nM
- GI50 (M14): 4000 nM
- GI50 (SK-MEL-28): 24.2 µM
- Ratio IC50 (K562 [4]): 280.52
- GI50 (ACHN): 8.12 µM
- GI50 (NCI-H226): 42.8 µM
- GI50 (UACC-257): > 100 µM
- GI50 [5]: 17.7 µM
- GI50 (SK-OV-3): 3.58 µM
- GI50 (SN12C): 3.12 µM
- GI50 (OVCAR-5): 15 µM
- inhibition of growth at 10 µM (K562 [6]): 72.8%
- GI50 (NCI/ADR-RES): 487 nM
- GI50 (HCT-116): 620 nM
- GI50 (CAKI-1): 3800 nM
- GI50 (T47D): 3.46 µM
- inhibition (Tubulin (Homo sapiens)): inactive
- GI50 (DU-145): 914 nM
- GI50 (SK-MEL-5): 766 nM
- Activity [7]: 27.38%
- GI50 [8]: 1950 nM
- LC50 [8]: 93.3 µM
- TGI [8]: 49 µM
- GI50 (KM12): 443 nM
- GI50 (IGROV-1): 4.07 µM
- GI50 (OVCAR-3): 472 nM
- GI50 (HOP-62): 1750 nM
- GI50 [9]: 1690 nM
- IC50 (K562 [10]): 580 nM
- GI50 (UO-31): 13.5 µM
- GI50 [11]: 2910 nM
- GI50 [12]: 2270 nM
- IC50 [13]: 163 µM

Structure (SMILES): COc1ccc(NC(=O)COc2ccccc2)c(C(N)=O)c1
- GI50 (TK-10): 23.8 µM
- GI50 (U-251): 664 nM
- GI50 (HCT-15): 432 nM
- GI50 (HL-60(TB)): 340 nM
- GI50 [1]: 441 nM
- GI50 (MDA-MB-435): 121 nM
- GI50 (K562 [2]): 245 nM
- GI50 (NCI-H322M): 2.1 µM
- GI50 [3]: 2340 nM
- GI50 (M14): 514 nM
- GI50 (SK-MEL-28): 0.502 µM
- Ratio IC50 (K562 [4]): 856.28
- GI50 (ACHN): 2.25 µM
- GI50 (NCI-H226): 21.5 µM
- GI50 (UACC-257): > 100 µM
- GI50 [5]: 0.414 µM
- GI50 (SK-OV-3): 2.99 µM
- GI50 (SN12C): 3.09 µM
- GI50 (OVCAR-5): 5.4 µM
- inhibition of growth at 10 µM (K562 [6]): 85.3%
- GI50 (NCI/ADR-RES): 418 nM
- GI50 (HCT-116): 518 nM
- GI50 (CAKI-1): 721 nM
- inhibition (Tubulin (Homo sapiens)): inactive
- GI50 (DU-145): 1870 nM
- GI50 (SK-MEL-5): 1680 nM
- Activity [7]: 25.81%
- GI50 [8]: 891 nM
- LC50 [8]: 97.7 µM
- TGI [8]: 49 µM
- GI50 (KM12): 388 nM
- GI50 (IGROV-1): 4.75 µM
- GI50 (OVCAR-3): 375 nM
- GI50 (HOP-62): 1010 nM
- GI50 [9]: 1400 nM
- IC50 (K562 [10]): 1100 nM
- GI50 (UO-31): 8.72 µM
- GI50 [11]: 2000 nM
- GI50 [12]: 1170 nM
- IC50 [13]: 942 µM
